Data set [1] has as its target T1, cruzain (Trypanosoma cruzi, UniProt P25779). In words: Cruzain inhibition assay. In kind it is biochemical. The note with it: for time-dependence of cruzain inhibition over incubation: incubation 0 to 240 min, 1 μM of 8, 10 μM of 11, 10 uM of 4, 100 uM of 5.
Data set [2] addresses T1, cruzain. In words: LC/MS stability of compounds in the presence or absence of cruzain. The format is physicochemical. Conditions: for behaviour as cruzain substrate: LC/MS and time-dependence assay. The method, boiled down: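 Test compound solutions in 2 mM Bis Tris pH 5.8, with or without 100 nM cruzain, analysed by LC/MS at time points from 30 min to 24 h, with elution monitored at 254 nm, to detect degradation and whether cruzain catalyses it. In a separate run, cruzain activity was followed after incubation with test compound (1 or 10 μM) from 0 to 240 min.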

In data set [3] the target is T1, cruzain. In words: In vitro activity of compound 11 and representative analogues against cruzain. In kind it is biochemical.

T1 sequence (P25779 123-337 limits assumed): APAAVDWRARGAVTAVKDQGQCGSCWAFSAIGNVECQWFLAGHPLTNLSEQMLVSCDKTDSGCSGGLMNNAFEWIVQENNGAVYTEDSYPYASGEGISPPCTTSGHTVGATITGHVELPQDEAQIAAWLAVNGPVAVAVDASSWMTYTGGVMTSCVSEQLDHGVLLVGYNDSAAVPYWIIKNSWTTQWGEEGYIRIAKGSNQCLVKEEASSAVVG

`COc1ccc(Cl)cc1NC(=O)COC(=O)C(CC(C)C)N1C(=O)C2CC=CCC2C1=O` (stereo not drawn) [Compound 4] displayed a Ki on cruzain [1] of 1600 nM. For the same compound, the “behaviour as cruzain substrate” value on cruzain [2] is “did not behave as substrates”.
For the compound `CC(C)C(NC(=O)c1ccco1)C(=O)NCC(c1ccco1)N1CCCCC1` (stereo not drawn) [Compound 5], the “behaviour as cruzain substrate” value at cruzain [2] is on record as “did not behave as substrates”.
Regarding `O=C(CNC(=O)c1ccccc1)OC(C(=O)Nc1cc(C(F)(F)F)ccc1Cl)c1ccccc1` (stereo not drawn) [Compound 8], on cruzain [1], affinity was put at a Ki of 65 nM and the “time-dependence of cruzain inhibition over incubation” value was “clear time-dependent effect”.
In the case of `O=C(CNC(=O)c1ccc(Cl)cc1)OC(C(=O)Nc1ccc(Cl)cc1C(F)(F)F)c1ccccc1` (stereo not drawn) [Compound 11], on cruzain [1], the “time-dependence of cruzain inhibition over incubation” value is “clear time-dependent effect”. Besides, the “stability by LC/MS in the absence of cruzain” value on cruzain [2] (2 mM Bis Tris pH 5.8, no cruzain, one day) is “still observed in solution even after one day of incubation”. The “behaviour as cruzain substrate” value on cruzain [2] was “identified as a cruzain substrate”. Moreover, the IC50 against cruzain [3] came to 260 nM.

The term Ki denotes a measure of affinity in units of concentration, obtained from inhibition or displacement. Lower therefore signals tighter binding. For orientation: IC50 means the concentration that gives 50% inhibition. Low readings indicate inhibition by little substance, high ones a need for much substance.
